Experimental data reported in ChEMBL document CHEMBL3351782, “Synthesis and biological evaluation of glaucocalyxin A derivatives as potential anticancer agents” (Eur J Med Chem, 2014).

Key:
[1] = Antiproliferative activity against human SMMC7721 cells after 48 hrs by MTT assay; assay type: functional, cell-based; conditions: SMMC-7721, 48 h
Method in brief: (§1)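 Cells were seeded at 3 × 10^3 per well and exposed 24 h later, while growing exponentially, to compounds at final concentrations of 1.25 to 40 for 48 h. MTT (5 mg/mL in PBS) was then added for 6 h. The medium was aspirated, the formazan dissolved in DMSO and absorbance read at 570 nm. Survival is relative to untreated cells; IC50 comes from triplicate wells in at least three independent experiments.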

B16 = experiment: Antiproliferative activity against mouse B16 cells after 48 hrs by MTT assay; assay type: functional, cell-based; conditions: B16, 48 h; method in brief: as §1
[2] = Antiproliferative activity against human SGC7901 cells after 48 hrs by MTT assay; assay type: functional, cell-based; conditions: SGC-7901, 48 h; method in brief: as §1
A549 = experiment: Antiproliferative activity against human A549 cells after 48 hrs by MTT assay; assay type: functional, cell-based; conditions: A549, 48 h; method in brief: as §1
KB [3] = experiment: Antiproliferative activity against human KB cells after 48 hrs by MTT assay; assay type: functional, cell-based; method in brief: as §1
[4] = Antiproliferative activity against human HL60 cells after 48 hrs by MTT assay; assay type: functional, cell-based; conditions: HL-60, 48 h; method in brief: as §1
[5] = Antiproliferative activity against human HL7702 cells after 48 hrs by MTT assay; assay type: cell-based; conditions: L02, 48 h; method in brief: as §1
KB [6] = experiment: Induction of apoptosis in human KB cells after 48 hrs by Annexin V and propidium iodide staining based flow cytometry; assay type: functional, cell-based
Method in brief: (§2)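 KB cells were plated in 6-well plates at 2.5 × 10^5 cells/mL and treated for 48 h. Adherent and floating cells were pooled, washed twice in PBS and stained with Annexin V and PI in binding buffer for 20 min at room temperature. Samples were read immediately on a FACSCalibur; untreated cells served as control. Values are means ± SE of at least three independent experiments.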

KB [7] = experiment: Induction of apoptosis in human KB cells assessed as viable cells level at 10 uM after 48 hrs by Annexin V and propidium iodide staining based flow cytometry (reference value: 84.3%); assay type: functional; method in brief: as §2
KB [8] = experiment: Induction of apoptosis in human KB cells assessed as early apoptotic cells level at 10 uM after 48 hrs by Annexin V and propidium iodide staining based flow cytometry (reference value: 7.69%); assay type: functional; method in brief: as §2
KB [9] = experiment: Induction of apoptosis in human KB cells assessed as late apoptotic cells level at 10 uM after 48 hrs by Annexin V and propidium iodide staining based flow cytometry (reference value: 4.4%); assay type: functional; method in brief: as §2
KB [10] = experiment: Induction of apoptosis in human KB cells assessed as necrotic cells level at 10 uM after 48 hrs by Annexin V and propidium iodide staining based flow cytometry (reference value: 3.64%); assay type: functional; method in brief: as §2
KB [11] = experiment: Induction of apoptosis in human KB cells assessed as viable cells level at 20 uM after 48 hrs by Annexin V and propidium iodide staining based flow cytometry (reference value: 84.3%); assay type: functional; method in brief: as §2
KB [12] = experiment: Induction of apoptosis in human KB cells assessed as early apoptotic cells level at 20 uM after 48 hrs by Annexin V and propidium iodide staining based flow cytometry (reference value: 7.69%); assay type: functional; method in brief: as §2
KB [13] = experiment: Induction of apoptosis in human KB cells assessed as late apoptotic cells level at 20 uM after 48 hrs by Annexin V and propidium iodide staining based flow cytometry (reference value: 4.4%); assay type: functional; method in brief: as §2
KB [14] = experiment: Induction of apoptosis in human KB cells assessed as necrotic cells level at 20 uM after 48 hrs by Annexin V and propidium iodide staining based flow cytometry (reference value: 3.64%); assay type: functional; method in brief: as §2
KB [15] = experiment: Induction of apoptosis in human KB cells assessed as viable cells level at 40 uM after 48 hrs by Annexin V and propidium iodide staining based flow cytometry (reference value: 84.3%); assay type: functional; method in brief: as §2
KB [16] = experiment: Induction of apoptosis in human KB cells assessed as early apoptotic cells level at 40 uM after 48 hrs by Annexin V and propidium iodide staining based flow cytometry (reference value: 7.69%); assay type: functional; method in brief: as §2
KB [17] = experiment: Induction of apoptosis in human KB cells assessed as late apoptotic cells level at 40 uM after 48 hrs by Annexin V and propidium iodide staining based flow cytometry (reference value: 4.4%); assay type: functional; method in brief: as §2
KB [18] = experiment: Induction of apoptosis in human KB cells assessed as necrotic cells level at 40 uM after 48 hrs by Annexin V and propidium iodide staining based flow cytometry (reference value: 3.64%); assay type: functional; method in brief: as §2
[19] = Chemical stability in 10 mM pH 7.4 PBS buffer assessed as parent compound remaining at 1 uM at 37 degC after 24 hrs by HPLC method; assay type: physicochemical; conditions: read-out: Stability
Method in brief: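 DMSO stock was diluted into pre-warmed 10 mM PBS, pH 7.4, with 1% v/v DMSO final, and incubated at 37 °C. Aliquots were taken at set times and injected directly onto reversed-phase HPLC (ODS column, water + 0.1% TFA eluent, external standard). The result is percent parent remaining after 24 h, mean ± SD, n = 3.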

[20] = Stability in 80% rat plasma assessed as parent compound remaining at 1 uM at 37 degC after 24 hrs by HPLC method; assay type: ADME, cell-free; conditions: read-out: Stability
Method in brief: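 Thawed rat plasma was diluted to 80% v/v with 0.1 M PBS, pH 7.4. Compound was spiked from DMSO stock (1% v/v DMSO final) and held at 37 °C. Aliquots were quenched with two volumes of acetonitrile and centrifuged at 4 °C, 10,000 g, 10 min. Supernatants were run on HPLC with external standard; the result is percent parent remaining at 24 h, mean ± SD, n = 3.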

KB [21] = experiment: Prodrug conversion in human KB cells lysates assessed as formation of cysteine conjugates at 500 uM in presence of 10 mM cysteine by LC-HRMS method; assay type: ADME, cell-based, Lysate
Method in brief: (§3)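 KB cells (5 × 10^6) were lysed by freeze/thaw. DMSO stock prepared just before use was added to lysate already containing cysteine, with DMSO matched in controls, and incubated at 37 °C. Aliquots taken at 30 min and 1 h were mixed with two volumes of acetonitrile and centrifuged (4 °C, 10,000 g, 10 min). They were analysed by LC-HRMS in positive mode using a water + 0.1% formic acid/methanol gradient.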

KB [22] = experiment: Prodrug conversion in human KB cells lysates assessed as glaucocalyxin A formation at 500 uM in presence of 10 mM cysteine by LC-HRMS method; assay type: ADME, cell-based, Lysate; method in brief: as §3

Row | SMILES | IC50 [1] [µM] | IC50 (B16) [µM] | IC50 [2] [µM] | IC50 (A549) [µM] | IC50 (KB [3]) [µM] | IC50 [4] [µM] | other results
1 | Cc1ccccc1NCC1C(=O)[C@@]23[C@H](O)C[C@@H]4C(C)(C)C(=O)CC[C@@]4(C)[C@@H]2CC[C@@H]1[C@H]3O (some centres not stated) | 22.2 | 19.2 | 38.4 | 24.7 | 23.4 | 18.1 | 
2 | Cc1ccc(NCC2C(=O)[C@@]34[C@H](O)C[C@@H]5C(C)(C)C(=O)CC[C@@]5(C)[C@@H]3CC[C@@H]2[C@H]4O)cc1 (some centres not stated) | 12.2 | 8.54 | 16.1 | 10.6 | 7.22 | 8.92 | IC50 [5]: 21.1 µM; Activity (KB [6]): Dose-dependent effect; Activity (KB [7]): 77.9%; Activity (KB [8]): 14.5%; Activity (KB [9]): 4.46%; Activity (KB [10]): 3.19%; Activity (KB [11]): 69.9%; Activity (KB [12]): 20.5%; Activity (KB [13]): 5.42%; Activity (KB [14]): 4.13%; Activity (KB [15]): 49%; Activity (KB [16]): 23.4%; Activity (KB [17]): 15.6%; Activity (KB [18]): 11.9%; remaining at 24 h, 1 µM [19]: 104%; remaining at 24 h, 1 µM [20]: 86.4%; Retention_time (KB [21]): 2.52 min; Drug metabolism (KB [22]): metabolite_detected
3 | CC1(C)C(=O)CC[C@]2(C)[C@@H]1C[C@@H](O)[C@]13C(=O)C(CNc4ccc(C(=O)O)cc4)[C@H](CC[C@@H]21)[C@H]3O (some centres not stated) | 16.8 | 6.79 | 22.3 | 11.7 | 6.13 | 10.5 | IC50 [5]: 35.4 µM
4 | Cc1cccc(NCC2C(=O)[C@@]34[C@H](O)C[C@@H]5C(C)(C)C(=O)CC[C@@]5(C)[C@@H]3CC[C@@H]2[C@H]4O)c1 (some centres not stated) | 20.7 | 14.4 | 38.7 | 28.3 | 29.6 | 13.5 | 
5 | O=c1[nH]cc(F)c(=O)[nH]1 [FLUOROURACIL] | 67.7 | 17.9 | 59.9 | 51.6 | 53.5 | 27 | 
6 | CC1(C)C(=O)CC[C@]2(C)[C@@H]1C[C@@H](O)[C@]13C(=O)C(CNc4ccc(S(=O)(=O)c5ccccc5)cc4)[C@H](CC[C@@H]21)[C@H]3O (some centres not stated) | 14.1 | 10.5 | 15.5 | 13.7 | 5.64 | 15.3 | 
7 | CC1(C)C(=O)CC[C@]2(C)[C@@H]1C[C@@H](O)[C@]13C(=O)C(CNc4ccc(F)cc4)[C@H](CC[C@@H]21)[C@H]3O (some centres not stated) | 19.8 | 12.9 | 34.2 | 22.7 | 12.3 | 17.8 | 
8 | CC1(C)C(=O)CC[C@]2(C)[C@@H]1C[C@@H](O)[C@]13C(=O)C(CNc4ccc(Cl)cc4)[C@H](CC[C@@H]21)[C@H]3O (some centres not stated) | 14.1 | 9.4 | 21.2 | 15.8 | 6.54 | 14.1 | 
9 | CC1(C)C(=O)CC[C@]2(C)[C@@H]1C[C@@H](O)[C@]13C(=O)C(CNc4ccc(Br)cc4)[C@H](CC[C@@H]21)[C@H]3O (some centres not stated) | 18.1 | 10.9 | 25.4 | 19.2 | 6.31 | 14.6 | 
10 | CC1(C)C(=O)CC[C@]2(C)[C@@H]1C[C@@H](O)[C@]13C(=O)C(CNc4ccccc4)[C@H](CC[C@@H]21)[C@H]3O (some centres not stated) | 48 | 11.5 | 32.6 | 37.2 | 31 | 15.1 | 
11 | CC1(C)C(=O)CC[C@]2(C)[C@@H]1C[C@@H](O)[C@]13C(=O)C(CNc4ccccc4Br)[C@H](CC[C@@H]21)[C@H]3O (some centres not stated) | 28.4 | 15.2 | 33.5 | 32.6 | 13.9 | 12.5 | 
12 | COc1ccc(NCC2C(=O)[C@@]34[C@H](O)C[C@@H]5C(C)(C)C(=O)CC[C@@]5(C)[C@@H]3CC[C@@H]2[C@H]4O)cc1 (some centres not stated) | 18 | 12.1 | 22.4 | 13.6 | 6.41 | 5.7 | 
13 | CC1(C)C(=O)CC[C@]2(C)[C@@H]1C[C@@H](O)[C@]13C(=O)C(CNC4CCCCC4)[C@H](CC[C@@H]21)[C@H]3O (some centres not stated) | 15.2 | 5.66 | 20.7 | 11.1 | 11.3 | 9.35 | IC50 [5]: 8.95 µM
14 | CC1(C)C(=O)CC[C@]2(C)[C@@H]1C[C@@H](O)[C@]13C(=O)C(CNc4cccc(C#N)c4)[C@H](CC[C@@H]21)[C@H]3O (some centres not stated) | 19.1 | 18.2 | 24.4 | 21.3 | 8.08 | 23.2 | 
15 | CC1(C)C(=O)CC[C@]2(C)[C@@H]1C[C@@H](O)[C@]13C(=O)C(CNc4ccccc4F)[C@H](CC[C@@H]21)[C@H]3O (some centres not stated) | 14.5 | 9.59 | 24.3 | 20.6 | 11.2 | 15.6 | 
16 | CC(=O)c1ccc(NCC2C(=O)[C@@]34[C@H](O)C[C@@H]5C(C)(C)C(=O)CC[C@@]5(C)[C@@H]3CC[C@@H]2[C@H]4O)cc1 (some centres not stated) | 26.1 | 18.3 | 31.9 | 21.8 | 12.6 | 11.7 | 
17 | CC1(C)C(=O)CC[C@]2(C)[C@@H]1C[C@@H](O)[C@]13C(=O)C(CNc4ccccc4Cl)[C@H](CC[C@@H]21)[C@H]3O (some centres not stated) | 32.3 | 16.7 | 28.6 | 21.6 | 11 | 23 | 
